Results on two compounds are retold here after ChEMBL document CHEMBL4020830, “Design, Synthesis, and Evaluation of a Novel Series of Indole Sulfonamide Peroxisome Proliferator Activated Receptor (PPAR) α/γ/δ Triple Activators: Discovery of Lanifibranor, a New Antifibrotic Clinical Candidate” (J Med Chem, 2018).

In data set [1] the target is T1, Peroxisome proliferator-activated receptor alpha (Homo sapiens) (UniProt Q07869).
T1 sequence (whole entry): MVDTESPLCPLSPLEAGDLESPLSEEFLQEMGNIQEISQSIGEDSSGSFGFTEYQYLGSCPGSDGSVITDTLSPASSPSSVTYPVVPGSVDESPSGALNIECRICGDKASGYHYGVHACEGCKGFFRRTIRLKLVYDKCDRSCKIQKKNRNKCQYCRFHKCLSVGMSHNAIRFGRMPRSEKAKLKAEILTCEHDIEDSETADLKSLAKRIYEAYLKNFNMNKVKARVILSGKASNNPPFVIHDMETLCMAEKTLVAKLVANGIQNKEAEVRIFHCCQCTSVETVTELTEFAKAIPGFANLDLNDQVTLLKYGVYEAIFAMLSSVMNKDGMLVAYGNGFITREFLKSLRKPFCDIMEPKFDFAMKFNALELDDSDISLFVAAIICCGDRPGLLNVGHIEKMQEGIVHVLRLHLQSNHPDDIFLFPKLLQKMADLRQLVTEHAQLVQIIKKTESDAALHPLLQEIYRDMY
Description: Transactivation of PPARalpha in human HuH7 cells assessed increase in [14C]oleate beta-oxidation at 30 uM preincubated for 48 hrs followed by [14C]oleate addition during last 2 hrs of incubation period relative to control. In kind it is cell-based. A digest of the protocol: (§1)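 Fatty acid beta-oxidation was used as the functional read-out. PPARα activity was tested in human hepatoma HuH7 cells and PPARδ activity in mouse myoblast C2C12 cells, at 1, 3, 10 and 30 µM. Values are % beta-oxidation, mean of at least 2 independent experiments run in triplicate, with single-experiment values flagged.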

Data set [2] is described as follows: Cmax in C57Bl6 mouse at 10 mg/kg, po administered as single oral dose. In kind it is ADME, organism-based. As to conditions: in vivo. In short, it runs like this: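 Single oral dose of 10 mg/kg in methyl cellulose vehicle given to C57Bl6 mice. Plasma was sampled over a 24 h period. […]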

Data set [3] in a line: Apparent permeability from basolateral to apical side in human Caco2 cells at 10 uM after 2 hrs by LC-MS/MS analysis. Format: ADME, cell-based, Caco-2. (In general: Caco-2 cells form a polarised layer with tight junctions and transporters.)
In data set [4] the target is T2, Peroxisome proliferator-activated receptor alpha (Homo sapiens, UniProt Q07869).
T2 sequence (Q07869 whole entry): T1 sequence (whole entry)
Description: Transactivation of human GAL4-fused PPARalpha LBD expressed in African green monkey COS7 cells co-expressing 5Gal4 pGL3 TK Luc after overnight incubation by luciferase reporter gene assay. Format: cell-based. In short, it runs like this: (§2)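 Cell-based Gal-4 transactivation assay in COS-7 cells transfected with PPARα, PPARδ or PPARγ ligand-binding domain. EC50 and Emax were derived, with Emax as maximum activation in percent of control. EC50s are means of at least two independent experiments performed in triplicate.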
A general note: A reporter such as luciferase makes a cellular process visible.

Data set [5] in a line: Efflux ratio of apparent permeability in human Caco2 cells at 10 uM after 2 hrs by LC-MS/MS analysis. Format: ADME, cell-based, Caco-2.
For data set [6], the target named is T3, Peroxisome proliferator-activated receptor gamma (Homo sapiens, UniProt P37231).
T3 sequence (P37231 whole entry): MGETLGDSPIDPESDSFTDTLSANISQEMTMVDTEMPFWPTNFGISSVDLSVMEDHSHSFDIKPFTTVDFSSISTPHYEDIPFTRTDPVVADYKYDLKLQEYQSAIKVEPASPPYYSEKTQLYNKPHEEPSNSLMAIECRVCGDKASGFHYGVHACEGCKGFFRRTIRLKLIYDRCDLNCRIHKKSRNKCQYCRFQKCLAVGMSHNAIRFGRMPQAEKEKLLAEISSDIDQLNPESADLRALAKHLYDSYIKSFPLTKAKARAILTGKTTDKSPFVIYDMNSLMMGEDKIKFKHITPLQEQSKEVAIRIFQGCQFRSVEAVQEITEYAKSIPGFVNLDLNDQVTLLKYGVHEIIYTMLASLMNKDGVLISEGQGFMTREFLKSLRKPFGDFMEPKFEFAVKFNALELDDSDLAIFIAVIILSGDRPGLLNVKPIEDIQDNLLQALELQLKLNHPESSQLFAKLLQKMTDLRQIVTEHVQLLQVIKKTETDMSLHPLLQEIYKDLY
Description: Transactivation of human GAL4-fused PPARgamma LBD expressed in African green monkey COS7 cells co-expressing 5Gal4 pGL3 TK Luc after overnight incubation by luciferase reporter gene assay. In kind it is cell-based. A digest of the protocol:
as §2

For data set [7], the target named is T4, Peroxisome proliferator-activated receptor gamma (Homo sapiens) (UniProt P37231).
T4 sequence (whole entry): T3 sequence (P37231 whole entry)
Description: Transactivation of human GAL4-fused PPARgamma LBD expressed in African green monkey COS7 cells co-expressing 5Gal4 pGL3 TK Luc after overnight incubation by luciferase reporter gene assay relative to rosiglitazone. Format: cell-based. In short, it runs like this: as §2

In data set [8] the target is T5, Peroxisome proliferator-activated receptor delta (Homo sapiens) (UniProt Q03181).
T5 sequence (whole entry): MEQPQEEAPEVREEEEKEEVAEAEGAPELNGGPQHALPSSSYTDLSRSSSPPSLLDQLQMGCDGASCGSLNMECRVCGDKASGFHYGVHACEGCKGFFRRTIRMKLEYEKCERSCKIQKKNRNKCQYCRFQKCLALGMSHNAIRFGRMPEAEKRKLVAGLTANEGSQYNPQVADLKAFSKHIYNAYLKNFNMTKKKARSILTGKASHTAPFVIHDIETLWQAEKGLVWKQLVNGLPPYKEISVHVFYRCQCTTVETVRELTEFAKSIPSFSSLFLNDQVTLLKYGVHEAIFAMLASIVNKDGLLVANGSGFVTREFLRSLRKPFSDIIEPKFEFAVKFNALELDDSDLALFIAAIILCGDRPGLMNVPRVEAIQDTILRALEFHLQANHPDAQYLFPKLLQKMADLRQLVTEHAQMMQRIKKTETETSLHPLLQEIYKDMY
Description: Transactivation of human GAL4-fused PPARdelta LBD expressed in African green monkey COS7 cells co-expressing 5Gal4 pGL3 TK Luc after overnight incubation by luciferase reporter gene assay relative to GW501516. In kind it is cell-based. In short, it runs like this:
as §2

Data set [9] concerns the target T1, Peroxisome proliferator-activated receptor alpha (Homo sapiens). Description: Transactivation of PPARalpha in human HuH7 cells assessed increase in [14C]oleate beta-oxidation at 1 uM preincubated for 48 hrs followed by [14C]oleate addition during last 2 hrs of incubation period relative to control. Format: cell-based. In short, it runs like this: as §1
Data set [10] deals with T6, Peroxisome proliferator-activated receptor delta (Homo sapiens, UniProt Q03181).
T6 sequence (Q03181 whole entry): T5 sequence (whole entry)
Description: Transactivation of human GAL4-fused PPARdelta LBD expressed in African green monkey COS7 cells co-expressing 5Gal4 pGL3 TK Luc after overnight incubation by luciferase reporter gene assay. Format: cell-based. A digest of the protocol: as §2

Data set [11] deals with T1, Peroxisome proliferator-activated receptor alpha (Homo sapiens). Kind of data set: Transactivation of PPARalpha in human HuH7 cells assessed increase in [14C]oleate beta-oxidation at 10 uM preincubated for 48 hrs followed by [14C]oleate addition during last 2 hrs of incubation period relative to control. Format: cell-based. A digest of the protocol: as §1
Data set [12] in a line: Apparent permeability from apical to basolateral side in human Caco2 cells at 10 uM after 2 hrs by LC-MS/MS analysis. In kind it is ADME, cell-based, Caco-2.

Broadly, the Cmax is the highest concentration seen after dosing. The term Papp B→A denotes how fast a substance crosses the layer from the basolateral side. Usually EC50 stands for the concentration at which the effect is half-maximal. In general, efflux ratio refers to a quotient of directional permeabilities that is used to spot active efflux. As usually defined, the Papp A→B is the apparent permeability from the apical to the basolateral side of a cell layer. In the case of `O=C(O)CCc1cc2cc(Cl)ccc2n1S(=O)(=O)c1ccccc1`, the Activity in [1] came to 96%; in data set [9] it was 5%; in data set [11] it was 45%. The peak concentration (Cmax) in data set [2] is 14600 ng/mL. The Papp B→A at 2 h, 10 µM in [3] (Caco-2) is 14.4 ×10⁻⁶ cm/s. The EC50 came out at 260 nM in data set [4], 1560 nM in data set [6] and 1910 nM in [10]. Moreover, the efflux ratio at 2 h, 10 µM in [5] (Caco-2) was found to be 0.2. For the same compound, the Emax in [7] was 43%; in [8], 56%. The Papp A→B at 2 h, 10 µM in [12] (Caco-2) stood at 61 ×10⁻⁶ cm/s.
Broadly, the Papp is the rate of passage across a membrane or cell layer, normalised by area and donor concentration. `O=C(O)CCCc1cc2cc(Cl)ccc2n1S(=O)(=O)c1ccc2ncsc2c1` [LANIFIBRANOR]: the figures for the Activity in data set [1], in data set [9] and in data set [11] were 120%, 44% and 113%, respectively. In data set [2], the peak level (Cmax) was 10700 ng/mL. Besides, the apparent permeability coefficient (Papp) in data set [3] (caco-2, 2 h, 10 µM) was found to be 0.2 ×10⁻⁶ cm/s; in data set [12] (caco-2, 2 h, 10 µM), 24 ×10⁻⁶ cm/s. Besides, the EC50 in [4] was 1540 nM; in data set [6], 206 nM; in data set [10], 866 nM. Besides, the Ratio in data set [5] (caco-2, 2 h, 10 µM) was 0.1. The Emax in data set [7] turned out to be 79%; in data set [8] it was 105%.
